For assay [1], the system named is Influenza B virus. Kind of assay: Antiviral activity against oseltamivir resistant Victoria lineage of Influenza B virus (B/Brisbane/60/2008) BX-35 infected in MDCK cells assessed as inhibition of virus-induced cytopathic effect measured after 45 hrs by CellTiter-Glo luminescence assay. Format: functional, organism-based. The conditions noted are these: B/Brisbane/60/2008 BX-35, MDCK. Put shortly:
(§1)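 MDCK cells (5,000/well) were seeded one day before infection. Infection medium was high-glucose DMEM with 1% FBS and trypsin (1 μg/mL). Compounds were added at various concentrations and cells infected at MOI 0.1. After 45 h, viability was read by CellTiter-Glo luminescence. IC50 was taken from dose-response curves, as the mean of duplicate samples from three independent experiments.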
Background: Cytopathic effects are the visible damage that an infection or toxin causes in cultured cells.

The test system of assay [2] is Influenza B virus. Kind of assay: Antiviral activity against oseltamivir resistant Yamagata lineage of Influenza B virus (B/Massachusetts/2/2012) BX-51B infected in MDCK cells assessed as inhibition of virus-induced cytopathic effect measured after 45 hrs by CellTiter-Glo luminescence assay. The conditions noted are these: B/Massachusetts/02/2012 BX-51B. Format: functional, organism-based. Put shortly:
as §1

A word on the IC50: it is the concentration at which inhibition is half-maximal.

Turning to `CC1(C)CC[C@]2(C(=O)N[C@@H](CCCNC(=N)N)C(=O)O)CC[C@]3(C)C(=CC[C@@H]4[C@@]5(C)CC[C@H](O)C(C)(C)[C@@H]5CC[C@]43C)[C@@H]2C1`, the figures for the IC50 with Influenza B virus [1] and with Influenza B virus [2] were 61.6 µM and 45.8 µM, respectively.
Take `CCOC(=O)C1=C[C@@H](OC(CC)CC)[C@H](NC(C)=O)[C@@H](N)C1` [OSELTAMIVIR PHOSPHATE]: the IC50 in the assay on Influenza B virus [1] and with Influenza B virus [2] was > 100 µM each time.

For the origin of these results see ChEMBL document CHEMBL4406875, “Design, synthesis and biological evaluation of amino acids-oleanolic acid conjugates as influenza virus inhibitors” (Bioorg Med Chem, 2019).
